From ChEMBL document CHEMBL3822431, “Hydroxychalcone inhibitors of Streptococcus mutans glucosyl transferases and biofilms as potential anticaries agents” (Bioorg Med Chem Lett, 2016) come the findings set out here.

In one experiment the test system is Streptococcus mutans. The experiment in a line: Selectivity index, ratio of growth inhibition IC50 for Streptococcus mutans UA159 to biofilm inhibition IC50 for Streptococcus mutans UA159.
Experiment [1] deals with T1, Glucosyltransferase-S (Streptococcus mutans serotype c (strain ATCC 700610 / UA159)) (UniProt P49331).
T1 sequence (whole entry): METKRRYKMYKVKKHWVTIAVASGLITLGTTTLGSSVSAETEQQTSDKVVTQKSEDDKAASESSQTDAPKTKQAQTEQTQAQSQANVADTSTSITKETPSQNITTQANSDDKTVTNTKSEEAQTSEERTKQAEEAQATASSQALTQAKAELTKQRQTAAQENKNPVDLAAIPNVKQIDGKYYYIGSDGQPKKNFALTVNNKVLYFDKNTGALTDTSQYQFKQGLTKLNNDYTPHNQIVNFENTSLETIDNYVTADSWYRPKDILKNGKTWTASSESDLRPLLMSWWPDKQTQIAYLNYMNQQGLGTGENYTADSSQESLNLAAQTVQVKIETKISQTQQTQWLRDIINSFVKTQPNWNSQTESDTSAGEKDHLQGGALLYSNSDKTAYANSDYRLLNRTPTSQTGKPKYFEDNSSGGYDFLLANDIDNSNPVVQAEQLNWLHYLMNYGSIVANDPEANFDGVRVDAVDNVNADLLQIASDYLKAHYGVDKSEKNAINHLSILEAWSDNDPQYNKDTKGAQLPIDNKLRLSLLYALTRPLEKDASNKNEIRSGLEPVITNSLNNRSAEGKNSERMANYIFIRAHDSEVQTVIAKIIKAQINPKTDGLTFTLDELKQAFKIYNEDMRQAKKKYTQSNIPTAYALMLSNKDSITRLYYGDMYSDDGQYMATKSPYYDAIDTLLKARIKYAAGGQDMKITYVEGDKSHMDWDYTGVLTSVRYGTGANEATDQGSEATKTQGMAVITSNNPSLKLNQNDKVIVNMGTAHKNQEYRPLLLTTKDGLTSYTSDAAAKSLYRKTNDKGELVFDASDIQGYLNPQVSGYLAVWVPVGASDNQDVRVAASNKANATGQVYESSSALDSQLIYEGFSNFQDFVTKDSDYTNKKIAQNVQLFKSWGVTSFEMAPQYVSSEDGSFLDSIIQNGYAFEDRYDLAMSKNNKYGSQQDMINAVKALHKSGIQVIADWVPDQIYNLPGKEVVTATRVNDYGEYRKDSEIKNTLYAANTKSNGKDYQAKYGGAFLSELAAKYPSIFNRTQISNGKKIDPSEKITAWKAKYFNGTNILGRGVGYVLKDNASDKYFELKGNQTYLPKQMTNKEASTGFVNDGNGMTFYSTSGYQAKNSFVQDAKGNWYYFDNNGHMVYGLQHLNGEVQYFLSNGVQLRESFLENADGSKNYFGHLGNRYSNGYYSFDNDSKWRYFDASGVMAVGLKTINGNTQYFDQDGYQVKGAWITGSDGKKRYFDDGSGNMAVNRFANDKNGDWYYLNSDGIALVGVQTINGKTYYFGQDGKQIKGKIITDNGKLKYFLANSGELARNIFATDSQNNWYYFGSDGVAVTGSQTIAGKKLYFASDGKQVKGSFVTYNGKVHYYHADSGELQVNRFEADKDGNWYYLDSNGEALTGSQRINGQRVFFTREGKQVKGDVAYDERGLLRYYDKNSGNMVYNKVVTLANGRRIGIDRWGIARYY
The experiment in a line: Inhibition of Wild-type Streptococcus mutans UA159 glucosyltransferase D at 50 uM by coomassie blue staining based SDS-PAGE method. An outline of the steps: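 Compound (50 µM) added to overnight S. mutans UA159 wild-type cultures; Gtfs collected and concentrated from supernatants, run on SDS-PAGE in duplicate; one gel Coomassie blue stained for protein levels.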

Experiment [2] concerns the target T1, Glucosyltransferase-S (Streptococcus mutans serotype c (strain ATCC 700610 / UA159)). The experiment in a line: Inhibition of Wild-type Streptococcus mutans UA159 glucosyltransferase D at 50 uM by zymography. An outline of the steps: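 Compound (50 µM) added to overnight S. mutans UA159 wild-type cultures; Gtfs concentrated from supernatants, run on duplicate SDS-PAGE; second gel used for zymogram, glucan band intensity taken as Gtf activity.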

Structures are written as SMILES. The source made the active and inactive calls. No cut-off for these calls is given here.

With `O=C(/C=C\c1ccc(O)cc1O)c1cccc(O)c1`, in the experiment on Streptococcus mutans, the “Ratio IC50” value was 10.6. Moreover, the inhibition entry in experiment [1] and in experiment [2] was “Active” in each case.
As for `O=C(/C=C/c1cc(O)c(O)cc1O)c1ccccc1O` (stereo in doubt; 18c), the inhibition result in experiment [1] and in experiment [2] was “Active” throughout.
As to `O=C(/C=C/c1ccc(O)cc1O)c1ccc(O)cc1`, the “Ratio IC50” value with Streptococcus mutans was determined as 6.6. The inhibition entry in experiment [1] and in experiment [2] was “Active” each time.
As to `O=C(/C=C\c1ccc(O)cc1O)c1ccc(O)cc1`, the “Ratio IC50” value with Streptococcus mutans came to 10.1. Moreover, the inhibition entry in experiment [1] and in experiment [2] was “Active” in each case.
In the case of `O=C(/C=C/c1ccc(O)cc1O)c1cccc(O)c1` (stereo in doubt; 9a), the inhibition result in experiment [1] and in experiment [2] was “Active” in each case.
